Test results reported in publication PMC11911394 (Nature Communications, 2025).
One block for each molecule: values may come before it.

Key:
[1] = tested on: nirFAST; experiment: Characterization of nirFAST with prototypical FAST; type: physicochemical; conditions: fluorogen bound to nirFAST
Summary of the method: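 His-tag-purified protein came from E. coli BL21(DE3) or Rosetta(DE3)pLysS, induced overnight with 1 mM IPTG at 16 °C and isolated on Ni-NTA. Spectra were recorded in PBS pH 7.4 at 25 °C on a plate reader. Quantum yield was measured in 96-well plates against a reference fluorogen:protein complex. Protein was 40 µM, with fluorogen usually 6 to 0.375 µM, giving >99% complex.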

[2] = type: physicochemical; conditions: exciting with red light
Summary of the method: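 Steady-state UV-Vis absorption and fluorescence spectra were recorded on a plate reader in PBS pH 7.4 at 25 °C.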

[3] = tested on: HeLa cells; experiment: Cell viability assay; type: cell-based; conditions: at the dose used for imaging; HeLa and HEK293T (Supplementary Fig. 8)
Summary of the method: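 HeLa cells were grown in MEM with phenol red, Glutamax I, 1 mM sodium pyruvate, 1% non-essential amino acids, 10% FBS and 1% penicillin–streptomycin at 37 °C and 5% CO₂. They were exposed to fluorogen at the indicated concentrations for 24 h. Viability was read as CellTiter-Glo luminescence on a plate reader, per kit protocol.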

[4] = tested on: nirFAST; experiment: nirFAST labeling kinetics in live HeLa cells; type: cell-based; conditions: 10 µM fluorogen
[5] = tested on: zebrafish larvae; experiment: Imaging of injected nirFAST-expressing HEK293T cells in zebrafish larvae; type: in vivo, zebrafish (Danio rerio); conditions: zebrafish larvae 4 dpf, 45 min of treatment
Summary of the method: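 HEK293T cells were transfected with a nirFAST-P2A-EGFP plasmid and, after 24 h, suspended at 10,000,000 cells/mL in serum-free DMEM. About 5–10 nL was microinjected near the heart of 2 dpf nacre larvae anesthetized with 0.02% MS-222. Larvae were raised at 28 °C, and green-positive ones were chosen. At 4 dpf they were incubated 45 min with fluorogen, anesthetized, mounted laterally in 0.8% low-melt agarose and imaged confocally.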

[6] = tested on: LAMP1–mCherry–FIREtag and nir-FIREmate–KIF17; experiment: nirCATCHFIRE control of lysosome positioning; type: cell-based; conditions: HeLa cells co-expressing LAMP1–mCherry–FIREtag and nir-FIREmate–KIF17

FQY of assembly with nirFAST [1]: 37%
Structure (SMILES): Cc1cc(/C=C2\SC(=S)NC2=O)cc(C)c1O [HBR-3,5DM]

FQY of assembly with nirFAST [1]: 24%
Structure (SMILES): COc1cc(/C=C2\SC(=S)NC2=O)cc(OC)c1O [HBR-3,5DOM]

fluorescence of free fluorogen [2]: completely non-fluorescent
Structure (SMILES): COc1cc(/C=C/C=C2\SC(=S)NC2=O)cc(OC)c1O [HPAR-3,5DOM, (Z)-5-((E)-3-(4-hydroxy-3,5-dimethoxyphenyl)allylidene)-2-thioxothiazolidin-4-one]
toxicity for mammalian cells [3]: non-toxic
time to complete labeling of nirFAST after fluorogen addition [4]: complete within twenty seconds
detection of nirFAST-expressing HEK293T cells in larvae [5]: efficiently detected
effect on lysosome positioning [6]: displacement of lysosomes from the perinuclear region to the cell periphery

The next lines start with the molecule.

Structure (SMILES): Cc1cc(/C=C2\SC(=S)NC2=O)c(C)cc1O [HBR-2,5DM]
fluorescence activation by nirFAST [1]: failed to activate efficiently the fluorescence

Structure (SMILES): Cc1cc(/C=C2\SC(=S)NC2=O)ccc1O [HMBR]
fluorescence activation by nirFAST [1]: failed to activate efficiently the fluorescence
